MIC and MIC80 data for 20 molecules are collected here from ChEMBL document CHEMBL1287666, “Synthesis and in vitro antifungal activities of new 3-substituted benzopyrone derivatives” (2010).

Values after ≈ are worked out from the molar mass of the structure shown.

Common to all, as to type: functional
The test system of one assay is Candida albicans. As to the kind of experiment: Antifungal activity against Candida albicans by serial dilution method. In short, it runs like this:
(§1)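 Broth serial dilution in 96-well microplates against a panel of five human pathogenic fungi. Activity is reported as the minimal inhibitory concentration (MIC), and fluconazole served as the positive control.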

Another assay deals with Candida parapsilosis. The assay is described as follows: Antifungal activity against Candida parapsilosis clinical isolate by serial dilution method. As to conditions: Lodderomyces parapsilosis. In outline: as §1
Another assay deals with Cryptococcus neoformans. The assay is described as follows: Antifungal activity against Cryptococcus neoformans by serial dilution method. In short, it runs like this:
as §1

Assay [1] concerns Trichophyton rubrum. As to the kind of experiment: Antifungal activity against Trichophyton rubrum.
Assay [2] deals with Trichophyton rubrum. The assay is described as follows: Antifungal activity against Trichophyton rubrum clinical isolate by serial dilution method. In outline: as §1
Another assay relates to Nannizzia gypsea. The assay is described as follows: Antifungal activity against Microsporum gypseum clinical isolate by serial dilution method. In short, it runs like this:
as §1

The MIC is the lowest concentration that inhibits growth of the organism. Higher therefore signals a less susceptible organism. As a reminder, the MIC80 is an inhibitory concentration at the 80% level, which refers to growth in some studies and to a panel of isolates in others. On to `CCCCC(=O)OCC#Cc1coc2cc(OC)ccc2c1=O`, for which the MIC in the assay on Candida albicans worked out at 25 µg/mL (≈ 79.5 µM); in the assay on Candida parapsilosis it was 25 µg/mL (≈ 79.5 µM); with Cryptococcus neoformans, 25 µg/mL (≈ 79.5 µM); against Trichophyton rubrum [2], 1.5 µg/mL (≈ 4.77 µM); with Nannizzia gypsea it was 25 µg/mL (≈ 79.5 µM). Besides, the MIC80 in the assay with Trichophyton rubrum [1] worked out at 1.5 µg/mL (≈ 4.77 µM).
`COc1ccc2c(=O)c(C#CCO)coc2c1`: the MIC against Candida albicans, with Candida parapsilosis, in the assay on Cryptococcus neoformans, in the assay with Trichophyton rubrum [2] and with Nannizzia gypsea was greater than 100 µg/mL in each case.
Regarding `COc1ccc2c(=O)c(C#CCOC(C)=O)coc2c1`, the MIC in the assay on Candida albicans is greater than 100 µg/mL; in the assay on Candida parapsilosis it was greater than 100 µg/mL; in the assay with Cryptococcus neoformans, greater than 100 µg/mL; against Trichophyton rubrum [2], greater than 100 µg/mL; against Nannizzia gypsea, 25 µg/mL (≈ 91.8 µM).
Take `CCCCCCCC(=O)OCC#Cc1coc2cc(OC)ccc2c1=O`: the MIC in the assay on Candida albicans, against Candida parapsilosis, against Cryptococcus neoformans, against Trichophyton rubrum [2] and in the assay with Nannizzia gypsea was greater than 100 µg/mL in each case.
Turning to `COc1ccc2c(=O)c(C#CCOC(=O)CCCCC(C)C)coc2c1`, the MIC is greater than 100 µg/mL in the assay on Candida albicans; 25 µg/mL (≈ 70.1 µM) in the assay with Candida parapsilosis; 50 µg/mL (≈ 140 µM) against Cryptococcus neoformans; 12.5 µg/mL (≈ 35.1 µM) against Trichophyton rubrum [2]; 12.5 µg/mL (≈ 35.1 µM) against Nannizzia gypsea.
With `COc1ccc2c(=O)c(C#CCOC(=O)C3C(C)(C)C3(C)C)coc2c1`, the MIC in the assay on Candida albicans was greater than 100 µg/mL; against Candida parapsilosis, greater than 100 µg/mL; with Cryptococcus neoformans, greater than 100 µg/mL; against Trichophyton rubrum [2] it was greater than 100 µg/mL; with Nannizzia gypsea, 12.5 µg/mL (≈ 35.3 µM).
With `COc1ccc2c(=O)c(C#CCOC(=O)c3ccc([N+](=O)[O-])cc3)coc2c1`, the MIC in the assay with Candida albicans, against Candida parapsilosis, against Cryptococcus neoformans, in the assay with Trichophyton rubrum [2] and with Nannizzia gypsea was greater than 100 µg/mL in each case.
With `COc1ccc2c(=O)c(C#CCOC(=O)c3cc([N+](=O)[O-])cc([N+](=O)[O-])c3)coc2c1`, the MIC in the assay with Candida albicans was greater than 100 µg/mL; in the assay on Candida parapsilosis, greater than 100 µg/mL; against Cryptococcus neoformans it was greater than 100 µg/mL; against Trichophyton rubrum [2] it was 50 µg/mL (≈ 118 µM); against Nannizzia gypsea, 50 µg/mL (≈ 118 µM).
Take `COc1ccc2c(=O)c(C#CCOC(=O)c3ccccc3)coc2c1`: the MIC against Candida albicans, with Candida parapsilosis, with Cryptococcus neoformans, in the assay on Trichophyton rubrum [2] and in the assay on Nannizzia gypsea was greater than 100 µg/mL each time.
As for `COc1ccc2c(=O)c(C#CCOC(=O)Cc3ccccc3)coc2c1`, the MIC in the assay with Candida albicans, in the assay with Candida parapsilosis, with Cryptococcus neoformans, against Trichophyton rubrum [2] and in the assay on Nannizzia gypsea was greater than 100 µg/mL throughout.
Take `COc1ccc2c(=O)c(C#CCOC(=O)Cc3ccc(Cl)cc3)coc2c1`: the MIC against Candida albicans, in the assay with Candida parapsilosis, in the assay with Cryptococcus neoformans, in the assay on Trichophyton rubrum [2] and in the assay with Nannizzia gypsea was greater than 100 µg/mL in each case.
Take `COc1ccc2c(=O)c(C#CCOC(=O)Cc3ccccc3Cl)coc2c1`: the MIC in the assay with Candida albicans is greater than 100 µg/mL; with Candida parapsilosis, greater than 100 µg/mL; in the assay with Cryptococcus neoformans it was greater than 100 µg/mL; in the assay on Trichophyton rubrum [2], 50 µg/mL (≈ 131 µM); against Nannizzia gypsea it was 50 µg/mL (≈ 131 µM).
In the case of `CCC(=O)OCC#Cc1coc2cc(OC)ccc2c1=O`, the MIC came out at 25 µg/mL (≈ 87.3 µM) in the assay on Candida albicans; 25 µg/mL (≈ 87.3 µM) with Candida parapsilosis; 25 µg/mL (≈ 87.3 µM) with Cryptococcus neoformans; 6.25 µg/mL (≈ 21.8 µM) with Trichophyton rubrum [2]; 12.5 µg/mL (≈ 43.7 µM) against Nannizzia gypsea.
Take `CCCC(=O)OCC#Cc1coc2cc(OC)ccc2c1=O`: the MIC against Candida albicans is 12.5 µg/mL (≈ 41.6 µM); against Candida parapsilosis, 50 µg/mL (≈ 166 µM); against Cryptococcus neoformans, 50 µg/mL (≈ 166 µM); with Trichophyton rubrum [2], 12.5 µg/mL (≈ 41.6 µM); with Nannizzia gypsea, 25 µg/mL (≈ 83.2 µM).
Take `COc1ccc2c(=O)c(C#CCOC(=O)C(C)C)coc2c1`: the MIC against Candida albicans is 50 µg/mL (≈ 166 µM); with Candida parapsilosis it was 12.5 µg/mL (≈ 41.6 µM); against Cryptococcus neoformans it was 50 µg/mL (≈ 166 µM); against Trichophyton rubrum [2] it was 3.12 µg/mL (≈ 10.4 µM); against Nannizzia gypsea, 25 µg/mL (≈ 83.2 µM).
Take `COc1ccc2c(=O)c(C#CCOC(=O)CC(C)C)coc2c1`: the MIC against Candida albicans was greater than 100 µg/mL; with Candida parapsilosis, 50 µg/mL (≈ 159 µM); in the assay on Cryptococcus neoformans, 50 µg/mL (≈ 159 µM); against Trichophyton rubrum [2] it was 6.25 µg/mL (≈ 19.9 µM); in the assay on Nannizzia gypsea, 25 µg/mL (≈ 79.5 µM).
Regarding `CCCCCC(=O)OCC#Cc1coc2cc(OC)ccc2c1=O`, the MIC against Candida albicans was greater than 100 µg/mL; in the assay on Candida parapsilosis, 50 µg/mL (≈ 152 µM); against Cryptococcus neoformans it was greater than 100 µg/mL; in the assay on Trichophyton rubrum [2], 25 µg/mL (≈ 76.1 µM); in the assay with Nannizzia gypsea, 12.5 µg/mL (≈ 38.1 µM).
Take `COc1ccc2c(=O)c(C#CCOC(=O)C3CCCCC3)coc2c1`: the MIC in the assay on Candida albicans, against Candida parapsilosis, in the assay on Cryptococcus neoformans, with Trichophyton rubrum [2] and with Nannizzia gypsea was greater than 100 µg/mL each time.
Regarding `CCCCCCC(=O)OCC#Cc1coc2cc(OC)ccc2c1=O`, the MIC in the assay with Candida albicans, in the assay on Candida parapsilosis, in the assay on Cryptococcus neoformans, in the assay with Trichophyton rubrum [2] and against Nannizzia gypsea was greater than 100 µg/mL each time.
Take `OC(Cn1cncn1)(Cn1cncn1)c1ccc(F)cc1F` [FLUCONAZOLE]: the MIC against Candida albicans is 0.25 µg/mL (≈ 0.816 µM); in the assay with Candida parapsilosis it was 32 µg/mL (≈ 104 µM); against Cryptococcus neoformans, 1 µg/mL (≈ 3.27 µM); in the assay on Trichophyton rubrum [2], 0.25 µg/mL (≈ 0.816 µM); in the assay on Nannizzia gypsea it was 0.5 µg/mL (≈ 1.63 µM).
